Here are results for 2 molecules from publication PMC12707241 (RSC Chemical Biology, 2025).

Assay [1] has as its system SIRT5. The note with it: cited from earlier work.
Assay [2] relates to SIRT5. The note with it: cited from earlier work. This is another data set of the same source.
For a further assay, the system named is HEK293 cells. The experiment in a line: Intracellular NAD+ level, HEK293 cells. The note with it: HEK293, 1 mM, 6 h. Format: cell-based, human. The gist of the method:
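HEK293 cells (DMEM, 10% FBS, 37 °C, 5% CO2) incubated with 1 mM NR or NARH for 6 h. Harvested, counted by hemocytometer, pelleted, and extracted in ice-cold 7% perchloric acid (three vortex/ice-sonication cycles). NAD+ measured by enzymatic cycling assay. Three independent experiments ± SD; Student's t-test.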

Where [3] appears, read: physiological NAM concentrations.

Where two headings read alike, the source gives them in different places.

For `NC(=O)c1cccnc1` [NAM, nicotinamide], in the assay on SIRT5 [1] (setting [3]), the “effect on deacetylase activity of SIRT5” value was “negligible changes”. For the same molecule, the “effect on desuccinylase activity of SIRT5” value in the assay with SIRT5 [2] (setting [3]) was “potently inhibit”.

For `NC(=O)c1ccc[n+]([C@@H]2O[C@H](CO)[C@@H](O)[C@H]2O)c1` [NR, nicotinamide riboside], the “intracellular NAD+ content” value in the assay on HEK293 cells is given as “nearly two-fold increase”. Moreover, the “effect on deacetylase activity of SIRT5” value with SIRT5 [1] was “selectively activates”. Also, the “effect on desuccinylase activity of SIRT5” value with SIRT5 [2] is recorded as “negligible changes”.
